This passage reports IC50 and inhibition results from ChEMBL document CHEMBL4680190, “Imidazo[2,1-b] [1,3,4]thiadiazoles with antiproliferative activity against primary and gemcitabine-resistant pancreatic cancer cells” (Eur J Med Chem, 2020).

For one assay, the system named is PANC-1. Kind of assay: Antiproliferative activity against human Panc-1 cells assessed as reduction in cell growth incubated for 72 hrs by SRB assay. In kind it is functional, cell-based. The note with it: PANC-1, 72 h. The method in brief: (§1)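 Cells were seeded in triplicate at 3×10³/well (Panc-1, Panc-1R, PDAC-3) or 5×10³/well (Capan-1) and preincubated 24 h at 37 °C. Fixation was cold TCA, staining 0.4% SRB, solubilisation Tris pH 8.8, read at 490/540 nm. Growth was taken versus vehicle, day-0 corrected, and IC50 fitted nonlinearly; three independent experiments, mean ± SEM.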
A general note: In SRB staining, fixed cells bind dye roughly in proportion to their protein.

The nature of assay [1]: Antiproliferative activity against human SUIT-2 cells assessed as reduction in cell growth incubated for 72 hrs by SRB assay. In kind it is functional, cell-based. The note with it: SUIT-2, 72 h. The method in brief: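 SUIT-2 cells seeded at 3 × 10³/well in triplicate and left 24 h at 37 °C. Cells were fixed with cold TCA, stained with 0.4% SRB in 1% acetic acid and dissolved in Tris pH 8.8. A490/A540 was read vs vehicle, corrected for day-0 OD. IC50 came from nonlinear curve fit; mean of three experiments.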

Assay [2] in a line: Antiproliferative activity against human PDAC-3 cells assessed as inhibition of cell growth incubated for 72 hrs by SRB assay. In kind it is functional, cell-based. The note with it: PDAC-3, 72 h. The method in brief: as §1
Assay [3] in a line: Antiproliferative activity against gemicitabine-resistant human Panc-1R cells incubated for 72 hrs by SRB assay. In kind it is functional, cell-based. Conditions: PANC-1, 72 h. An outline of the steps:
as §1

A further assay deals with CAPAN-1. Kind of assay: Antiproliferative activity against human Capan-1 cells assessed as reduction in cell growth incubated for 72 hrs by SRB assay. In kind it is functional, cell-based. Conditions: CAPAN-1, 72 h. An outline of the steps:
as §1

The target in assay [4] is Focal adhesion kinase 1 (Homo sapiens) (UniProt Q05397). Description: Inhibition of PTK2 in human Panc-1 cells assessed as inhibition of PTK2 phosphorylation at Y397 residue at 5XIC50 incubated for 24 hrs by western blot analysis. In kind it is cell-based.
Sequence of Focal adhesion kinase 1 (Homo sapiens) (Q05397 2-1052 limits assumed): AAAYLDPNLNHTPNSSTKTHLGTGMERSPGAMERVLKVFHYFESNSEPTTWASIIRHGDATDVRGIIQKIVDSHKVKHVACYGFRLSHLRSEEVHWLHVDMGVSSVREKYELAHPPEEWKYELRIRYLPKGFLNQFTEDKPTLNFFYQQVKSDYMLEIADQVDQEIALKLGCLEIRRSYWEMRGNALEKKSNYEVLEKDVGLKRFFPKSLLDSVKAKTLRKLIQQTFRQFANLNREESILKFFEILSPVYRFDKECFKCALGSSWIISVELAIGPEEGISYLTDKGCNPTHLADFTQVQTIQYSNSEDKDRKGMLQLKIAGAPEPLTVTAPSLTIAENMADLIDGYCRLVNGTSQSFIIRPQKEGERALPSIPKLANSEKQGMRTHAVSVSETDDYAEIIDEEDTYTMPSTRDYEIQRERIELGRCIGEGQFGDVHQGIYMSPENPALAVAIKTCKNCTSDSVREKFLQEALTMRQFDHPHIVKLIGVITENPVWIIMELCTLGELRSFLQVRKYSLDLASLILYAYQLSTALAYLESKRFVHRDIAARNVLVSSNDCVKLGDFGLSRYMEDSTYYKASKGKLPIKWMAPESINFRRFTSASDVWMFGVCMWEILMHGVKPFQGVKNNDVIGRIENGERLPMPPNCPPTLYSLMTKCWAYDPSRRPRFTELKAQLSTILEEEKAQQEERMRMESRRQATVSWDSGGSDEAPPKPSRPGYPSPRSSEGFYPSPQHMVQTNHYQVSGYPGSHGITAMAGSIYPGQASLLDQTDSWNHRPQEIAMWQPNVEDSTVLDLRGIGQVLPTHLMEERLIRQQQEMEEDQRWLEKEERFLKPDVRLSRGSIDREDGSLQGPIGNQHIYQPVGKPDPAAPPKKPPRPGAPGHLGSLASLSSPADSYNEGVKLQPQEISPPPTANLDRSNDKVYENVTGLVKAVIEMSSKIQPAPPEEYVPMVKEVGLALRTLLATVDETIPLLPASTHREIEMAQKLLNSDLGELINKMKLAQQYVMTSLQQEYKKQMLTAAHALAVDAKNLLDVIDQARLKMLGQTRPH
Assay [5] has the same target. Kind of assay: Inhibition of PTK2 in human CAPAN-1 cells assessed as inhibition of PTK2 phosphorylation at Y397 residue at 5XIC50 incubated for 24 hrs by western blot analysis. In kind it is cell-based. (In general: Immunoblotting shows a protein as a band on a membrane.)
The target is the same in assay [6]. Kind of assay: Inhibition of PTK2 in human SUIT-2 cells assessed as inhibition of PTK2 phosphorylation at Y397 residue at 5XIC50 incubated for 24 hrs by western blot analysis. In kind it is cell-based.

Structures are written as SMILES. Calls of active or inactive are those of the source. The rule behind the calls is not given here.

In general, IC50 refers to the concentration that gives 50% inhibition. As to `Nc1ccn([C@@H]2O[C@H](CO)[C@@H](O)C2(F)F)c(=O)n1` [GEMCITABINE], the half-maximal inhibitory concentration (IC50) with PANC-1 is 0.15 µM; in assay [1] it was 0.01 µM; in assay [2], 0.03 µM; in assay [3] it was > 10 µM; with CAPAN-1, 0.02 µM.

Turning to `O=Cc1c(-c2ccccc2)nc2sc(-c3c[nH]c4ccccc34)nn12`, the values for the IC50 (in the assay with PANC-1; in assay [1]; in the assay on CAPAN-1) were 12.4 µM, 9.56 µM and 10.5 µM, respectively.

As to `COc1ccc(OC)c(-c2nc3sc(-c4c[nH]c5ccccc45)nn3c2C=O)c1`, the concentration for half-maximal inhibition (IC50) was > 16 µM in the assay on PANC-1, 13 µM in assay [1] and > 16 µM in the assay on CAPAN-1.

Take `c1ccc2c(-c3nn4cc(-c5ccsc5)nc4s3)c[nH]c2c1`: the inhibition result in assay [4], in assay [5] and in assay [6] was “Active” each time.

On to `Cn1cc(-c2nn3cc(-c4ccsc4)nc3s2)c2ccccc21`, for which the inhibition result in assay [4], in assay [5] and in assay [6] was “Active” in each case.

`O=c1[nH]cc(F)c(=O)[nH]1` [FLUOROURACIL]: the IC50 was 4.3 µM in the assay on PANC-1; 0.91 µM in assay [1]; 0.56 µM in assay [2]; 4.5 µM in assay [3]; 0.47 µM with CAPAN-1.

Turning to `COc1ccc(OC)c(-c2nc3sc(-c4c[nH]c5ccc(Br)cc45)nn3c2C=O)c1`, the IC50 is 10.6 µM with PANC-1, 8.7 µM in assay [1] and 8.24 µM in the assay with CAPAN-1.

Regarding `COc1ccc(OC)c(-c2nc3sc(-c4cn(C)c5ccccc45)nn3c2C=O)c1`, the IC50 was > 16 µM in the assay with PANC-1, 12.5 µM in assay [1] and 5.73 µM in the assay on CAPAN-1.

As for `O=Cc1c(-c2ccc(F)cc2)nc2sc(-c3c[nH]c4ccccc34)nn12`, the IC50 in the assay on PANC-1 turned out to be 10.5 µM; in assay [1], 7.93 µM; in the assay with CAPAN-1 it was 8.83 µM.

As to `COc1cccc(-c2nc3sc(-c4c[nH]c5ccccc45)nn3c2C=O)c1`, the IC50 was > 16 µM in the assay with PANC-1, 11.5 µM in assay [1] and > 16 µM in the assay with CAPAN-1.
